In one assay the test system is LNCaP. Nature of the assay: Cytotoxicity against human LNCAP cells assessed as reduction in cell viability after 72 hrs by CellTiter96 AQueous one solution cell proliferation assay. It is filed as functional, cell-based. The essentials: (§1)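 MTS viability in RPMI with 5% fetal calf serum, 2.0 mM L-glutamine, nonessential amino acids, 1.0 mM pyruvate, penicillin/streptomycin, 10 mM HEPES and 2-mercaptoethanol. Cells were seeded at 10 000 (LNCaP) or 5000 (others) and grown overnight at 37 °C. Serial dilutions in DMSO went into triplicate wells for 72 h. MTS was read at 490 nm after 2 h. IC50 ± SD from dose–response curves, at least three independent experiments.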

The test system of a further assay is CWR22R. Nature of the assay: Cytotoxicity against human 22Rv1 cells assessed as reduction in cell viability after 72 hrs by CellTiter96 AQueous one solution cell proliferation assay. The format is functional, cell-based. Conditions: 22Rv1, 72 h. The essentials:
as §1

Another assay has as its system ACHN. Nature of the assay: Cytotoxicity against human ACHN cells assessed as reduction in cell viability after 72 hrs by CellTiter96 AQueous one solution cell proliferation assay. It is filed as functional, cell-based. The essentials: as §1
The next assay concerns M14. In words: Cytotoxicity against human M14 cells assessed as reduction in cell viability after 72 hrs by CellTiter96 AQueous one solution cell proliferation assay. It is filed as functional, cell-based. The settings on record: M14, 72 h. A digest of the protocol: (§2)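 MTS viability in DMEM with 5% fetal calf serum, 2.0 mM L-glutamine, nonessential amino acids, 1.0 mM pyruvate, penicillin/streptomycin, 10 mM HEPES and 2-mercaptoethanol. 5000 cells were grown overnight at 37 °C. Serial DMSO dilutions went into triplicate wells for 72 h. MTS absorbance was read at 490 nm after 2 h. IC50 ± SD from at least three independent dose–response experiments.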

The test system of the next assay is SK-MEL-28. Nature of the assay: Cytotoxicity against human SK-MEL-28 cells assessed as reduction in cell viability after 72 hrs by CellTiter96 AQueous one solution cell proliferation assay. The format is functional, cell-based. The settings on record: SK-MEL-28, 72 h. The essentials: as §2
In the next assay the test system is HFF. In words: Cytotoxicity against HFF cells assessed as reduction in cell viability after 72 hrs by CellTiter96 AQueous one solution cell proliferation assay. It is filed as cell-based. Conditions: Homo sapiens. The essentials: as §1

As for `C[C@H]1C[C@H]([C@](C)(O)[C@]2(O)CC[C@@]3(O)[C@@H]4C[C@H]5O[C@]56CC=CC(=O)[C@]6(C)[C@H]4CC[C@]23C)OC(=O)[C@@H]1C`, the IC50 (in general, the concentration needed to halve the response being measured) in the assay on LNCaP was 290 nM; in the assay on CWR22R it was 210 nM; in the assay with ACHN, more than 2000 nM; in the assay with M14 it was more than 2000 nM; in the assay with SK-MEL-28 it was more than 2000 nM; with HFF, more than 2000 nM.

Consider `CC1=C(C)[C@H](O)[C@H]([C@](C)(O)[C@]2(O)CC[C@@]3(O)[C@@H]4C[C@H]5O[C@]56CC=CC(=O)[C@]6(C)[C@H]4CC[C@]23C)OC1=O`, for which the IC50 was more than 2000 nM in the assay with LNCaP; 890 nM in the assay on CWR22R; more than 2000 nM in the assay on ACHN; more than 2000 nM with M14; more than 2000 nM with SK-MEL-28; more than 2000 nM in the assay with HFF.

`CC1=C(C)C(=O)O[C@@H]([C@](C)(O)[C@]2(O)CC[C@@]3(O)[C@@H]4CC=C5[C@@H](O)C=CC(=O)[C@]5(C)[C@H]4CC[C@]23C)C1`: the IC50 in the assay on LNCaP is 110 nM; with CWR22R, 70 nM; with ACHN it was 1000 nM; in the assay on M14 it was more than 2000 nM; in the assay on SK-MEL-28, more than 2000 nM; with HFF, more than 2000 nM.

(Values after ChEMBL document CHEMBL4190220, “Withanolides from Aeroponically Grown Physalis peruviana and Their Selective Cytotoxicity to Prostate Cancer and Renal Carcinoma Cells” (J Nat Prod, 2017).)
